# In paper PMC3163381 (Biochemistry, 2011):
# What was measured:
# MscS = assay: Patch-clamp of MscS in giant spheroplast patches, activation midpoint; assay type: biochemical, E. coli
# Procedure, shortened: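 Giant spheroplasts from cephalexin-treated E. coli MJF 465 (mscS/mscK/mscL) expressing WT MscS. Excised inside-out patches in symmetrical 200mM KCl, 45mM MgCl2, 5mM CaCl2, 5mM HEPES (pH 7.4, KOH); bath had 400mM sucrose added. Test compound was perfused into the bath (cytoplasmic side). p0.5 was taken from 1 s pressure ramps, first within 1 min, then tracked over time, and normalized to pre-addition control.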
# [1] = Stability of AI-1 in water and phosphate buffer; assay type: physicochemical
# Procedure, shortened: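 Test compound was held in deionized water and in phosphate buffer at pH 7.4, and followed over several days. Half-life was determined in the buffer.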
# [2] = Surface tension measurements at the air-water interface; assay type: physicochemical; settings: for surface activity at the air-water interface: result in words
# [3] = Pressure-area isotherms of lipid monolayers with the substance in the subphase; assay type: physicochemical, Escherichia coli; settings: for increase in the lipid molecular area: 1 mM in subphase, at 35 mN/m (monolayer-bilayer equivalence pressure)
# [4] = Solubility and stock solution observations in aqueous solution; settings: result in words
smiles,measurement,setting,value
"CCCCCCCC(=O)CC(=O)N[C@H]1CCOC1=O [AI-1, N-(3-Oxodecanoyl)-L-homoserine lactone]",shift of MscS p0.5 toward higher tension,"MscS; 1 mM AI-1 from cytoplasmic side, relative to untreated control",≤ 23%
same,stability in pure water,"[1]; deionized water, result in words",stable in pure water in the course of several days
same,half-life,[1]; phosphate buffer at pH 7.4,130 h
same,"Γ, surface excess","[2]; Gibbs isotherm fit, 100 mM KCl, 5 mM HEPES pH 7.4",3.4*10^−6 mol/m^2
same,"AS, molecular area at the surface","[2]; air-water interface, from Gibbs isotherm fit",49 Å^2
same,decrease of surface tension of the solution,"[2]; at 1–5 mM, aqueous buffer pH 7.4",~ 17 mN/m
same,"log Kmemb, membrane partitioning coefficient",[2]; calculated from AS and KAW according to Suomalainen,1.94
same,"KAW, propensity toward air-water interface","[2]; extrapolated Gibbs isotherm fit, pH 7.4",5600 M⁻¹
same,lateral pressure increase in monolayers,"[3]; at lipid area of 68–70 Å^2, Fig. 4A",~ 5 mN/m
"CC(=O)C(=O)C(O)CO (centres unmarked) [AI-2 (Methyl), 4,5-dihydroxy-2,3-pentanedione]",effect on the activation midpoint of MscS,"MscS; up to 1 mM in the bath, result in words, listed as AI-2",no detectable shifts
same,surface activity at the air-water interface,[2],did not show any appreciable surface activity
same,increase in the lipid molecular area,[3],2%
c1ccc2[nH]ccc2c1 [Indole],level at which p0.5 stabilizes above the control,"MscS; 2.5 mM indole, after return",~ 4%
same,transient shift of MscS activation curve towards higher tension,"MscS; 2.5 mM indole, cytoplasmic side, naive patch",~ 20%
same,solubility in aqueous solution,[4],limited solubility
same,surface activity at the air-water interface,[2],did not show any appreciable surface activity
same,increase in the lipid molecular area,[3],5%
